What was measured:
[1] = Half-life was evaluated in water in the absence of light; format: ADME
[2] = Relative mutation induction for L5178Y cells was evaluated at dose 0.005 mg/mL in dark-I condition (expt-I); format: functional, Mus musculus
Summary of the method: (§1)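 L5178Y suspension cells (3 × 10^6/mL, 5% CO2, 37 °C, shaking) exposed 20 h without activating enzyme; light arm irradiated 6.5 min (Hg lamp, <340 nm filtered). Cells washed, grown 24 h more and kept at 3 × 10^5/mL. Viability from 200 cells in soft agar; TFT (0.1 mg/mL) resistant colonies from 10^6 cells in triplicate dishes, counted at 10 days.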

[3] = Relative mutation induction for L5178Y cells was evaluated at dose 0.005 mg/mL in light-I condition (expt-I); format: functional, Mus musculus; summary of the method: as §1
[4] = Relative toxicity against mammalian L5178Y cells at dose 0.005 mg/mL in dark condition (expt-II); format: functional, Mus musculus
Summary of the method: (§2)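 L5178Y mouse cells in suspension, 3 × 10^6 cells/mL, were exposed for 20 h at 37 °C in a shaker at 150 rpm under 5% CO2, without an activating enzyme. Light arms were irradiated for 6.5 min with a medium-pressure Hg lamp filtered to remove light below 340 nm; dark arms were not. Toxicity was taken as the Coulter-counted density of treated cells versus solvent control.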

[5] = Ability to block cleavage of TTT/AAA site in DraI enzyme with the light activated test compound/DNA ratio 1(no. of sites=3); += light activation
Summary of the method: (§3)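 pBR322 plasmid mixed with drug at 0.015, 0.12 or 0.48 mM (drug:DNA 1:8, 1:1 or 4:1), equilibrated on ice 30 min in the dark in 5 mM potassium phosphate pH 5.5, then irradiated 1 h with a medium-pressure Hg lamp (<340 nm filtered); dark set kept as control. Digested overnight with 10× excess enzyme plus DTT; fragments resolved on 1.2% agarose in TBE.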

[6] = Relative toxicity against mammalian L5178Y cells at dose 0.005 mg/mL in light-1 condition (expt-I); format: functional, Mus musculus; summary of the method: as §2
[7] = Ability to block cleavage of GCC/GGC site in NaeI enzyme with the light activated test compound/DNA ratio 1:8(no. of sites=4); += light activation; summary of the method: as §3
[8] = Induction frequency for L5178Y cells was evaluated at dose 0.005 mg/mL in dark condition (expt-II); format: functional, Mus musculus; summary of the method: as §1
[9] = Viability of L5178Y cells was evaluated at dose 0.008 mg/mL in light-II condition (expt-I); format: functional, Mus musculus
Summary of the method: (§4)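 L5178Y cells were exposed for 20 h at 3 × 10^6 cells/mL. Light arms then received 6.5 min of Hg-lamp irradiation filtered to remove light below 340 nm. Cells were washed twice in Fischer's medium, grown a further 24 h and held at 3 × 10^5 cells/mL. For viability, 200 cells were plated in soft-agar cloning medium in triplicate dishes, and colonies were counted by an automated counter after 10 days.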

[10] = Ability to block cleavage of TTT/AAA site in DraI enzyme with the light activated test compound/DNA ratio 4(no. of sites=3); += light activation; summary of the method: as §3
[11] = Ability to block cleavage of AG/CT site in AluI enzyme with the light activated test compound, DNA ratio 4(no. of sites=16); += light activation; summary of the method: as §3
[12] = Relative mutation induction for L5178Y cells was evaluated at dose 0.005 mg/mL in light condition (expt-II); format: functional, Mus musculus; summary of the method: as §1
[13] = Viability of L5178Y cells was evaluated at dose 0.005 mg/mL in dark condition (expt-II); format: functional, Mus musculus; summary of the method: as §4
[14] = Ability to block cleavage of G/GNCC site in Restriction endonuclease Sau961 with the light activated test compound/DNA ratio 4(no. of sites=15); += light activation; summary of the method: as §3
[15] = Ability to block cleavage of GG/CC site in HaeIII enzyme with the light activated test compound/DNA ratio 4(no. of sites=22); += light activation; summary of the method: as §3
[16] = Mutation frequency for L5178Y cells was evaluated at dose 0.005 mg/mL in dark-I condition (expt-I); format: functional, Mus musculus; summary of the method: as §1
[17] = Ability to block cleavage of G/ANTC site in Hinf1 enzyme with the light activated test compound/DNA ratio 4(no. of sites=10); += light activation; summary of the method: as §3
[18] = Ability to block cleavage of GG/CC site in HaeIII enzyme with the light activated test compound/DNA ratio 1(no. of sites=22); += light activation; summary of the method: as §3
[19] = Mean value of mutation induction for L5178Y cells was evaluated at dose 0.005 mg/mL in light condition (expt-II); format: functional, Mus musculus; summary of the method: as §1
[20] = Ability to block cleavage of G/ANTC site in Hinf1 enzyme with the light activated test compound/DNA ratio 1(no. of sites=10); += light activation; summary of the method: as §3
[21] = Viability of L5178Y cells was evaluated at dose 0.005 mg/mL in light-I condition (expt-I); format: functional, Mus musculus; summary of the method: as §4
[22] = Ability to block cleavage of GCC/GGC site in NaeI enzyme with the light activated test compound/DNA ratio 4(no. of sites=4); += light activation; summary of the method: as §3
[23] = Ability to block cleavage of AG/CT site in AluI enzyme with the light activated test compound, DNA ratio 1(no. of sites=16); += light activation; summary of the method: as §3
[24] = Relative toxicity against mammalian L5178Y cells at dose 0.008 mg/mL in dark-2 condition (expt-I); format: functional, Mus musculus; details: in the assay text read “0.008 µg/mL” for “0.008 mg/mL”; summary of the method: as §2
[25] = Mean value of mutation induction for L5178Y cells was evaluated at dose 0.005 mg/mL in light-I condition (expt-I); format: functional, Mus musculus; summary of the method: as §1
[26] = Mean value of mutation induction for L5178Y cells was evaluated at dose 0.005 mg/mL in dark condition (expt-II); format: functional, Mus musculus
Summary of the method: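 L5178Y cells in suspension culture, gassed with 5% CO2 in air, shaken at 150 rpm, 37 °C. Cells at 3 × 10^6/mL were dosed for 20 h, unirradiated and without activating enzyme, then washed twice in Fop and grown 24 h more. TFT-resistant mutants came from 10^6 cells plated in three dishes of cloning medium with 0.1 mg/mL TFT, colonies counted at 10 days; frequency expressed ×10^6.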

[27] = Mutation frequency for L5178Y cells was evaluated at dose 0.005 mg/mL in light condition (expt-II); format: functional, Mus musculus; summary of the method: as §1
[28] = Induction frequency for L5178Y cells was evaluated at dose 0.008 mg/mL in dark-II condition (expt-I); format: functional, Mus musculus; summary of the method: as §1
[29] = Ability to block cleavage of G/ANTC site in Hinf1 enzyme with the light activated test compound/DNA ratio 1:8(no. of sites=10); += light activation; summary of the method: as §3
[30] = Ability to block cleavage of […] site in NciI enzyme with the light activated test compound/DNA ratio 1:8(no. of sites=10); += light activation; summary of the method: as §3

## COc1cc(NS(C)(=O)=O)ccc1Nc1c2ccccc2nc2cc(N=[N+]=[N-])ccc12.Cl
[1]
  half-life: > 14 days
[2]
  Relative activity: 53
[3]
  Relative activity: 30
[4]
  Relative toxicity: 65
[5]
  Blockage activity: Light activation
[6]
  Relative toxicity: 69
[7]
  Blockage activity: Light activation
[8]
  Induced frequency: 366
[9]
  Viability: 0
[10]
  Blockage activity: Light activation
[11]
  Blockage activity: Light activation
[12]
  Relative activity: 28
[13]
  Viability: 37.7
[14]
  Blockage activity: Light activation
[15]
  Blockage activity: Light activation
[16]
  Mutation frequency: 427 10e6 F
[17]
  Blockage activity: Light activation
[18]
  Blockage activity: Light activation
[19]
  Mean value: 114.3
[20]
  Blockage activity: Light activation
[21]
  Viability: 57
[22]
  Blockage activity: Light activation
[23]
  Blockage activity: Light activation
[24]
  Relative toxicity: 55
[25]
  Mean value: 123.7
[26]
  Mean value: 95
[27]
  Mutation frequency: 640 10e6 F
[28]
  Induced frequency: 457
[29]
  Blockage activity: Light activation
[30]
  Blockage activity: Light activation
